Published values pooled from the literature.
Compare with care: the assays were run in different laboratories.
FLT3: Receptor-type tyrosine-protein kinase FLT3 (FLT3, Homo sapiens, UniProt P36888)
FLT3 autoinhibited: Receptor-type tyrosine-protein kinase FLT3, autoinhibited (FLT3, Homo sapiens, UniProt P36888)
FLT3 D835H: Receptor-type tyrosine-protein kinase FLT3 (FLT3, Homo sapiens, UniProt P36888, D835H)
FLT3 D835Y: Receptor-type tyrosine-protein kinase FLT3 (FLT3, Homo sapiens, UniProt P36888, D835Y)
FLT3 F691L/ITD: Receptor-type tyrosine-protein kinase FLT3 (FLT3, Homo sapiens, UniProt P36888, F691L/ITD)
FLT3 D835V: Receptor-type tyrosine-protein kinase FLT3 (FLT3, Homo sapiens, UniProt P36888, D835V)
FLT3 R834Q: Receptor-type tyrosine-protein kinase FLT3 (FLT3, Homo sapiens, UniProt P36888, R834Q)

Structure (SMILES) | target | assay | conditions | measurement | value
CC(C)(C)c1nc2c(s1)c1nc(N)ncc1c1ccc(NS(=O)(=O)c3c(F)cccc3F)c(F)c12 | FLT3 | enzyme activity, inhibitor, radiometric | 1 µM | remaining activity | 104%
Cc1cnc(NC2CCOCC2)nc1-n1cnc(C(=O)NC(CN)c2cc(F)cc(Cl)c2)c1 (stereo not shown) | FLT3 | enzyme activity, inhibitor, radiometric | 1 µM | remaining activity | 94%
N[C@@H]1CCN(c2nccc(-c3cnn4ncccc34)n2)C1 | FLT3 autoinhibited | binding | 1 µM | remaining binding | 100%
Fc1cccc(-n2cnc3c(NCc4nc5c(F)c(F)ccc5[nH]4)nc(N4CCOCC4)nc32)c1 | FLT3 D835H | binding, competition with immobilised ligand | 10 µM | binding vs control | 42%
c1cnn2ncc(-c3ccnc(N4CCC45COC5)n3)c2c1 | Receptor-type tyrosine-protein kinase FLT3 (FLT3, Homo sapiens, UniProt P36888, N841I) | binding | 1 µM | remaining binding | 72%
O=C(NCCCN1CCOCC1)c1ccc(Nc2nccc(-c3cc4ccccc4s3)n2)cc1 | FLT3 autoinhibited | binding, competition with immobilised ligand | 1 µM | remaining binding | 67%
O=C(Nc1cccnn1)N1CCC(=Cc2cccc(Oc3ccc(C(F)(F)F)cn3)c2)CC1 | FLT3 D835Y | cell-free assay, competition with immobilised ligand | 1 µM | remaining binding | 100%
Nc1ncnc2occ(-c3ccc(NC(=O)Nc4cc(C(F)(F)F)ccc4F)cc3)c12 | FLT3 F691L/ITD | cell-free assay, inhibitor | 20 µM | remaining signal | 6.5%
Oc1cccc(-c2nc(N3CCOCC3)c3oc4ncccc4c3n2)c1 | FLT3 | cell-free assay | 0.5 µM | remaining signal | 87.1%
CCOCCn1cc(C(=O)Nc2ccc(-n3nc(-c4cccnc4)cc3C(F)(F)F)cn2)ccc1=O | FLT3 D835H | cell-free assay, competition with immobilised ligand | 1 µM | remaining binding | 87%
O=C(NCCCN1CCOCC1)c1ccc(Nc2ncc(Cl)c(-c3ccc(Cl)s3)n2)cc1 | FLT3 F691L/ITD | binding, competition with immobilised ligand | 1 µM | remaining binding | 5.1%
C[S+]([O-])c1ccc(-c2nc(-c3ccncc3)c(-c3ccc(F)cc3)[nH]2)cc1 (stereo not shown) | FLT3 | cell-free assay | 0.5 µM | remaining signal | 91.5%
NS(=O)(=O)c1cc(NC(=O)Cc2ccccc2)ccc1Oc1cccc(Cl)c1 | FLT3 | cell-free assay, competition with immobilised ligand | 1 µM | remaining binding | 100%
CC1CCCN1c1nccc(-c2cnn3ncccc23)n1 (stereo not shown) | FLT3 D835V | binding | 1 µM | remaining binding | 79%
NS(=O)(=O)c1cc(NC(=O)C2(c3ccccc3Cl)CC2)ccc1Oc1cccc(Cl)c1 | FLT3 R834Q | cell-free assay, competition with immobilised ligand | 1 µM | remaining binding | 100%
COc1cc(Cl)c(C(=O)N[C@@H](CN[C@H]2CC[C@@H](N)CC2)Cc2ccc(C#N)cc2)cc1-c1ccc(CN[C@H](C)c2ccc(C)cc2)o1 | FLT3 | enzyme activity, inhibitor | 1 µM | remaining activity | 103%
Cc1c(NC(=O)c2cc(C(N)=O)nc3cc(F)ccc23)c(C(F)(F)F)nn1Cc1ccc(C#N)cc1 | FLT3 | cell-free assay, competition with immobilised ligand | 1 µM | remaining binding | 99%
CN(C)c1nccc(-c2cnc3ncccn23)n1 | FLT3 D835Y | binding | 1 µM | remaining binding | 78%
O=C(c1ccc(Nc2nccc(-c3cc4ccccc4s3)n2)cc1)N1CCC(N2CCCC2)CC1 | Receptor-type tyrosine-protein kinase FLT3 (FLT3, Homo sapiens, UniProt P36888, D835V/ITD) | binding, competition with immobilised ligand | 1 µM | remaining binding | 8.3%

Structure (SMILES) | target | assay | conditions | measurement | value
N#CC1(c2ccccn2)CCN(Cc2cc(C(=O)N3CCCC3)c(=O)n3ccccc23)CC1 | FLT3 D835Y | cell-free assay, competition with immobilised ligand | 1 µM | remaining binding | 71%
C[C@H]1CCN(c2nccc(-c3cnn4ncccc34)n2)C1 | FLT3 D835V | binding | 1 µM | remaining binding | 53%
Cc1ccc(C(=O)Nc2ccc(CN3CCN(C)CC3)c(C(F)(F)F)c2)cc1C#Cc1cnc2cccnn12 | FLT3 | enzyme activity, inhibitor | 23.5 nM | remaining activity | 58%
O=C(c1cc2cc(O)ccc2[nH]1)c1cc2cc(O)ccc2[nH]1 | FLT3 | cell-free assay | 0.5 µM | remaining signal | 3.53%
CCCCN(CCCC)C(=O)CN1C[C@@H](c2cc(OC)c3c(c2)OCO3)[C@H](C(=O)O)[C@H]1CC(C)(C)CCC | FLT3 autoinhibited | cell-free assay, competition with immobilised ligand | 1 µM | remaining binding | 97.4%
Cc1ccc(NC(=O)c2ccc(C)c(C(F)(F)F)c2)cc1C#Cc1nn(C2CCC(O)CC2)c2ncnc(N)c12 (stereo not shown) | FLT3 | cell-free assay | 10 µM | remaining signal | 73%
Cc1cnc(-c2ccc(-c3ccc(NC(=O)Nc4c(F)cc(F)cc4F)cc3F)c3c2C(=O)NC3)[nH]1 | Receptor-type tyrosine-protein kinase FLT3 (FLT3, Homo sapiens, UniProt P36888, ITD) | enzyme activity, inhibitor | 0.1 µM, 90 min | activity vs control | 6.2%
O=C(c1ccc(Nc2ncc(Cl)c(-c3ccc(Cl)s3)n2)cc1)N1CCC(N2CCCC2)CC1 | FLT3 D835Y | binding, competition with immobilised ligand | 1 µM | remaining binding | 1.1%
CCCOc1ccc(OC)c(F)c1C(=O)c1ccc(C(=O)N[C@@H]2CNC[C@H]2NC(=O)c2ccc3[nH]ncc3c2)cc1 | FLT3 | enzyme activity, inhibitor | 10 µM | remaining activity | 32%
Cc1ccc(C(=O)NCc2ccsc2)cc1C#Cc1cn(C(C)C)c2ncnc(N)c12 | FLT3 | enzyme activity, inhibitor | 1 µM | activity vs control | 80%
CN(C)c1ncc(F)c(-c2cnn3ncccc23)n1 | FLT3 D835H | binding | 1 µM | remaining binding | 86%
O=C(c1ccc(Nc2ncc(Cl)c(-c3cc4ccccc4s3)n2)cc1)N1CCC(N2CCCC2)CC1 | FLT3 R834Q | binding, competition with immobilised ligand | 1 µM | remaining binding | 11%
Cc1sc(C(=O)NC2COC2)cc1-n1cc(NC(=O)Nc2c(F)cccc2Cl)cn1 | FLT3 | enzyme activity, inhibitor | 10 µM | remaining activity | 69.1%
Cc1[nH]c(/C=C2\C(=O)Nc3ccc(F)cc32)c(C)c1C(=O)N[C@H]1CCN(C(=O)N(C)C)C1 | FLT3 | enzyme activity, inhibitor | 1 µM | remaining activity | 2%
CN(c1ccnc(CNc2nc(Nc3ccc4c(c3)CC(=O)N4)ncc2C(F)(F)F)n1)S(C)(=O)=O | FLT3 D835H | cell-free assay, competition with immobilised ligand | 1 µM | remaining binding | 15%
CN(CCCC(F)(F)F)c1nccc(-c2cnn3ncccc23)n1 | FLT3 | binding | 1 µM | remaining binding | 63%
Cc1cnc(Nc2ccc(C(=O)N3CCC(N4CCCC4)CC3)cc2)nc1-c1cc2ccccc2s1 | FLT3 R834Q | binding, competition with immobilised ligand | 1 µM | remaining binding | 6.2%
CNC(=O)c1cc(Oc2ccc(NC(=O)Nc3ccc(Cl)c(C(F)(F)F)c3)cc2)ccn1 | FLT3 | cell-free assay | 0.5 µM | remaining signal | 9.22%
